Sampled rows, rich in hits. Any-hit rate of the full collection: about 3.1%.
miR122 inh: miR-122 Renilla sensor signal increase in Huh7, primary screen, miR-122 inhibitor project, cell-based, single point, plate reader. AID 602342, 2012. Huh7 miR-122 Renilla luciferase sensor, 48 h; neutral wells = 0, positive control = 100. actives 0.3% (n = 340,000). activation (reporter increase), % at 12.5 µM;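 active means mean replicate activation score at least 90 and every replicate individually at or above 90; inconclusive means only one of the two criteria met; inactive means neither criterion met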;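 further: higher luciferase means less miR-122 activity so hits act as miR-122 inhibitors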
rRNA inh HTS: reduced GFP signal of wild-type E. coli, primary screen, bacterial rRNA inhibitor project, GFP/RFP fluorescence, OD600, single point. actives 1.6% (n = 350,000). GFP signal change (wild-type ribosome), % (concentration not given with the values). E. coli WT GFP vs humanized-ribosome RFP mutants, 24 h; stronger effect = lower value; DMSO median 0, no signal -100. AID 720706, 2013;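 active means significant combined selectivity score with lowered wild-type GFP, culture density cut under 30%, mutant RFP and density less affected; inactive means any of these conditions unmet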
DENV2 CPE: inhibitors of DENV2 cytopathic effect, primary screen, cell-based, plate reader, single concentration | DENV2-infected cells, cytopathic effect rescue | CPE inhibition, % at 9.99 µM | actives 1.7% (n = 350,000); in the data active means CPE inhibition above about 20%, passing the limit was not always enough; inconclusive means no clear call, values can overlap the other calls; tested in BHK-21 cells;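 further: 0% = median of neutral control wells and 100% = median of positive control wells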
Cneo AK release: Cryptococcus neoformans cell lysis inducers, primary screen, AK release luminescence, single concentration. lysis activity, % at 15 µM. C. neoformans lysis, adenylate kinase release luminescence, 4 h; normalised: neutral wells 0, clomiphene wells 100. actives 0.2% (n = 360,000);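 active means mean lysis activity across replicates of at least 80%, whatever share of replicates individually reach that level; inactive means mean lysis activity below 80%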
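Assay system: C. neoformans cells. Amount: yeast cell density of 5 × 10^6 cells/mL. Technique: AK luminescence. Buffer or medium: YPD. Times: static 4 h at 37 °C with compound, 1 h detection. Dosing: single-point compound dose. Read-out: lysis from increased AK signal.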
E-sel inducer: E-selectin induction in HUVECs, primary screen, imaging, HUVEC, immunofluorescence imaging, single point | P16581 | normalized: neutral wells 0, TNF-alpha wells 100 | activation, % at 7.58 µM | actives 0.37% (n = 260,000);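 active means mean E-selectin-positive cell signal at least 10% of the positive control, reached in at least 60% of replicates, without over 20% cell loss; inconclusive means no rule given, readout overlaps actives, possibly toxicity-flagged; inactive means the rest, including those meeting only one limit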
Target sequence (P16581 whole entry, looked up): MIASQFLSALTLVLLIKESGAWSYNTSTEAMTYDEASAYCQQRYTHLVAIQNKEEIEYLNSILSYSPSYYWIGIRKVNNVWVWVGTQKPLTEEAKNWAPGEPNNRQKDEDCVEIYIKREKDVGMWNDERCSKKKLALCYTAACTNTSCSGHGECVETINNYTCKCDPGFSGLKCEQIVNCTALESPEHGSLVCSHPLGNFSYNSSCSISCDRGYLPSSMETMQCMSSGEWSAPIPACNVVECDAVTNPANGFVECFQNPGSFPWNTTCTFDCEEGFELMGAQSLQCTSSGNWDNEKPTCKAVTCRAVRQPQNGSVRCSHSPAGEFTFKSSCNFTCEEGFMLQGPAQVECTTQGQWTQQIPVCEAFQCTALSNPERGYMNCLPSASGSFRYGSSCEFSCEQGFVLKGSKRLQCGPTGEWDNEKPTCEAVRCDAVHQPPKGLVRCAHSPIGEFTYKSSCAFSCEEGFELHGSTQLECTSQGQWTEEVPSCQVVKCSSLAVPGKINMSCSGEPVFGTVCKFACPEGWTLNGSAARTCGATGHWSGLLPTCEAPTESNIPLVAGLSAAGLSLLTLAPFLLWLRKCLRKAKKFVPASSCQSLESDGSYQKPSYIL
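Assay system: HUVEC, human umbilical vein endothelial cells / Amount: 3,000 HUVEC/well / Controls: TNF-alpha positive control, DMSO neutral control / Compound dosing: single concentration / Medium: EGM-2 over gelatin coat / Evaluation: percent E-selectin-positive cells / Signal: immunofluorescence imaging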
An asterisk follows results filed as active; ? = inconclusive; / = no result given; [ ] = dose if it differs, or a comment.

SMILES | miR122 inh | rRNA inh HTS | DENV2 CPE | Cneo AK release | E-sel inducer
CCCNC(=O)N[C@@H]1CC[C@@H](CCn2cc(C3CCCC3)nn2)O[C@@H]1CO | / | 3 | 5 | 2 | 0
CNC[C@H]1Oc2ccc(NC(C)=O)cc2C(=O)N(C)C[C@H]1C | / | 1 | / | / | /
C[C@H]1CCCCO[C@H](CN(C)C(=O)Cc2ccccc2)[C@@H](C)CN([C@@H](C)CO)C(=O)c2cc(NC(=O)CCCN(C)C)ccc2O1 | 3[16.7 µM] | -1 | -8 | -6 | 0
COc1cccc([C@@H]2CC=C(C(=O)O)[C@H](c3ccc(C)cc3)N2S(=O)(=O)c2ccc(C)cc2)c1 | -3 | -19* | -5 | 4 | /
COc1ccc(Cl)cc1NC(=O)CN(C)C(=O)Cn1[nH]c(=O)c2ccccc2c1=O | 0 | -20* | ? | -1 | 0
C=CCn1c(SCC(=O)NNC(=S)Nc2ccccc2)nnc1-c1ccccc1 | 1 | -16* | 1 | 0 | 0
Cc1ccccc1-c1ccc([C@H]2[C@H](CO)N3CCCCN(C(=O)CN4CCOCC4)C[C@@H]23)cc1 | 6[16.7 µM] | 1 | -9 | 0 | 0
C[C@@H]1CN([C@@H](C)CO)C(=O)c2cc(NC(=O)Nc3ccc(F)cc3)ccc2O[C@@H]1CN(C)S(=O)(=O)c1cn(C)cn1 | 0[16.7 µM] | 0 | 1 | -3 | 0
O=C(Nc1ccccc1)N1CCCCN2[C@H](C1)[C@@H](c1ccc(-c3ccccc3)cc1)[C@@H]2CO | -11[16.7 µM] | -54 | -7 | -2 | 0
CC(C)CC(=O)Nc1cccc(-c2nc3ccccc3[nH]2)c1 | 158* | -16 | -4 | -5 | -1
COc1ccc(N(C2=NCCCS2)S(=O)(=O)c2ccc(C(C)(C)C)cc2)cc1 | 1 | 4 | -2 | -3 | 3
C[C@@H]1CN([C@H](C)CO)C(=O)c2cccc(NC(=O)c3cnccn3)c2O[C@H]1CN(C)S(=O)(=O)c1ccc(F)cc1 | 1[16.7 µM] | 5 | 5 | / | 0
CCCCC1(CO)C(=O)N(c2ccccc2)N(c2ccccc2)C1=O | -10 | 0 | -3 | -1 | 0
O=C(NC(=S)Nc1ccc(S(=O)(=O)NC2CCCCC2)cc1)c1cccs1 | 396* | -22 | -7 | 0 | /
C[C@@H]1CN([C@@H](C)CO)C(=O)c2cc(/C=C/c3ccccc3)cnc2O[C@H]1CN(C)Cc1ccncc1 | 5[16.7 µM] | -4 | 18 | 0 | 0
Cc1cc(C)cc(-n2c(C)cc(/C=N\NC(=O)COc3cccc4cccnc34)c2C)c1 | -5 | -21* | 2 | 0 | /
CCCNC(=O)N1CC2(CN(C(=O)c3cccc(F)c3)C2)c2c([nH]c3cc(OC)ccc23)[C@@H]1CO | / | -2 | 9 | / | 0
CO[C@H]1CN(C)C(=O)c2cc(NC(=O)C3CCCCC3)ccc2OC[C@@H](C)NC[C@@H]1C | / | 0 | -8 | -6 | 0
C[C@H]1CN([C@@H](C)CO)C(=O)c2cccc(NC(=O)NC3CCCCC3)c2O[C@@H]1CN(C)Cc1ccc(C(=O)O)cc1 | 0[16.7 µM] | -2 | 3 | -3 | /
C/C=C/c1ccc2c(c1)O[C@H](CN(C)Cc1cccc(F)c1)[C@@H](C)CN([C@H](C)CO)S2(=O)=O | / | 3 | 10 | -9 | -6
Cc1ccc(-c2[nH]c3cc(C(=O)NCCCn4ccnc4)ccc3c(=O)c2O)cc1 | -3 | -21* | -13 | -1 | /
C/C=C/c1ccc([C@@H]2[C@H](CO)N(C(=O)c3cnccn3)C23CN(C(=O)C2CC2)C3)cc1 | / | -1 | 24* | / | 0
C[C@@H]1CN([C@@H](C)CO)C(=O)c2cc(-c3ccccc3F)cnc2O[C@H]1CN(C)C(=O)c1ccccn1 | -1[16.7 µM] | -2 | 5 | -2 | 0
COc1ccc(-c2csc(NC(=S)NC(=O)/C=C/c3ccco3)n2)cc1OC | -6 | -14 | 5 | / | /
CC(C)CC#Cc1cnc2c(c1)C(=O)N([C@@H](C)CO)C[C@H](C)[C@H](CN(C)C(=O)c1ccc3c(c1)OCO3)O2 | -4[16.7 µM] | -1 | -13 | 85* | 0
SMILES | miR122 inh | rRNA inh HTS | DENV2 CPE | Cneo AK release | E-sel inducer
Cn1ccnc1SCC(=O)c1ccc(Cl)cc1 | -5 | -32* | / | 2 | /
COCCn1c(-c2ccc(Cl)cc2)cnc1SCC(=O)NCCc1ccc(OC)c(OC)c1 | / | -22* | -3 | / | /
CC(/C=C1\SC(=S)N(NC(=O)c2ccc(C)cc2)C1=O)=C\c1ccccc1 | -2 | / | / | 6 | /
Cc1ccc(S(=O)(=O)N2CC[C@@H]3[C@H]2c2cc(C#Cc4ccc(F)cc4)ccc2N[C@@H]3CO)cc1 | 0[16.7 µM] | 4 | 29* | 4 | 0
Cn1cc([N+](=O)[O-])c(C(=O)Nc2ccc(C(=O)N3CCCCC3)cc2)n1 | / | 5 | 39* | / | /
N#Cc1c(NC(=O)c2ccccc2)sc2c1CCC2 | 111* | / | / | -6 | /
CN(C)CCN(C(=O)c1cc(Cl)sc1Cl)c1nc2ccc(F)cc2s1 | -10 | -2 | -11 | 1 | /
CC(C)NC(=O)N[C@@H]1C=C[C@@H](CC(=O)O)O[C@H]1CO | / | -3 | 6 | 4 | 0
COc1ccccc1/C=C/C=N/NC(=O)CCn1cnc2ccccc21 | / | -35* | 3 | -3 | 0
Cc1[nH]c(=O)c(C(=O)/C=C/c2ccccc2F)c2c1CCCC2 | 182* | -18* | 0 | -4 | /
CN(c1ccccc1)S(=O)(=O)c1ccccc1Br | 0 | -38* | 8 | 1 | 0
C[C@@H]1CN([C@@H](C)CO)C(=O)Cc2cc(N(C)C)ccc2O[C@@H]1CN(C)Cc1ccc(C(=O)O)cc1 | -10[16.7 µM] | 1 | 33* | -4 | 0
COc1cccc(-c2ccc([C@H]3[C@H](CO)N4CCCCN(CC5CC5)C[C@@H]34)cc2)c1 | 21[16.7 µM] | 2 | 42* | 46 | 1
COc1ccc(C(=O)C[C@@H]2OC[C@H](C(C)C)N2S(=O)(=O)c2ccc(C)cc2)cc1OC | / | -1 | 1 | / | 0
C[C@@H]1CN([C@H](C)CO)C(=O)c2cc(NS(=O)(=O)c3cccs3)ccc2O[C@@H]1CN(C)S(C)(=O)=O | 0[16.7 µM] | -1 | 5 | -2 | -6
